Test results reported in ChEMBL document CHEMBL4840308, “Design and synthesis of Mannich base-type derivatives containing imidazole and benzimidazole as lead compounds for drug discovery in Chagas Disease” (Eur J Med Chem, 2021).
Calls of active or inactive are those of the source. The calls are words filed in the database; no cut-off is given here.

Key:
[1] = system: Trypanosoma cruzi; assay: Antiprotozoal activity against Trypanosoma cruzi epimastigotes assessed as inhibition of parasite growth incubated for 72 hrs followed by alamar blue addition further incubated for 24 hrs; assay type: functional, organism-based
In short: (§1)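 CL-Luc:Neon epimastigotes, 2.5 x 10^5/well in RPMI-1640, exposed 72 h at 27 C to 8-point 2:1 serial dilutions (DMSO <0.5% final); Alamar Blue […] added, 24 h further, read at 540 nm; IC50 interpolated from sigmoidal variable-slope fit; triplicates, three independent experiments.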

[2] = Cytotoxicity against golden hamster BSR cells assessed as reduction in cell viability incubated for 72 hrs followed by alamar blue addition further incubated for 6 hrs; assay type: cell-based; details: Mesocricetus auratus
In short: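 BSR (BHK-21 subclone) cells, 5 x 10^4/well in DMEM with 5% FBS, adhered 6 h at 37 C, 5% CO2, then given 8-point 2:1 drug dilutions for 72 h; Alamar Blue added for 6 h, absorbance 540 nm; IC50 from sigmoidal variable-slope fit; triplicates, three independent experiments.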

[3] = Selectivity index, ratio of IC50 for cytotoxicity against golden hamster BSR cells to IC50 for antiprotozoal activity against Trypanosoma cruzi epimastigotes; assay type: toxicity, cell-based; details: read-out: Selectivity Index
In short: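 Selectivity index as ratio of BSR cell IC50 to epimastigote IC50, both from 72 h Alamar Blue assays.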

[4] = system: Trypanosoma cruzi; assay: Antiprotozoal activity against Trypanosoma cruzi epimastigotes assessed as decrease in parasitemia by measuring change in fluorescence intensity at >2.5 uM measured after 3 days by flourescence based analysis; assay type: functional, organism-based; details: dose microM >2.5, time 3.0 day
[5] = system: Trypanosoma cruzi; assay: Antitrypanosomal activity against Trypanosoma cruzi amastigotes infected in BSR cells assessed as inhibition of replication of intracellular amastigotes incubated for 72 hrs by fluorescence based analysis; assay type: functional, organism-based
In short: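 BSR cells (5 x 10^4/well) attached 6 h, infected overnight with CL-Luc:Neon tissue-culture trypomastigotes at MOI 10, washed 3x PBS, then drug in DMEM with 1% FBS for 72 h; fixed in 4% paraformaldehyde 30 min, fluorescence read ex 488/em 525 nm; IC50 by curve interpolation; triplicates, three experiments.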

[6] = system: Trypanosoma cruzi; assay: Antitrypanosomal activity against Trypanosoma cruzi trypomastigotes assessed as inhibition of cellular invasion incubated for 6 hrs in high-glucose DMEM medium followed by compound washout further infected in BSR cells measured after 72 hrs by fluorescence based analysis; assay type: functional, organism-based
In short: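 Tissue-culture trypomastigotes exposed to drug dilutions 6 h at 37 C in high-glucose DMEM with 10% FBS, washed 3x PBS, used to infect BSR cells overnight; non-internalised parasites washed off, 1% FBS medium, infection run 72 h further; amastigote fluorescence (ex 488/em 525 nm) read; IC50 for invasion reduction by curve interpolation.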

[7] = Selectivity index, ratio of cytotoxicity against golden hamster BSR cells to IC50 for antitrypanosomal activity against Trypanosoma cruzi amastigotes infected in BSR cells; assay type: toxicity, cell-based; details: read-out: Selectivity Index
In short: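 Selectivity index as ratio of BSR cell IC50 to intracellular amastigote IC50 (72 h fluorescence read-out).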

[8] = Selectivity index, ratio of cytotoxicity against golden hamster BSR cells to IC50 for antitrypanosomal activity against Trypanosoma cruzi trypomastigotes; assay type: toxicity, cell-based; details: read-out: Selectivity Index
In short: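 Selectivity index as ratio of BSR cell IC50 to trypomastigote invasion IC50 (6 h pre-exposure, fluorescence read-out).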

[9] = system: Trypanosoma cruzi; assay: Trypanocidal activity against Trypanosoma cruzi CL-Luc-Neon amastigotes infected in BSR cells assessed as inhibition of parasite growth at 20 times IC50 incubated for 20 days measured after 10 days of compound wash out by epifluorescence microscopy analysis; assay type: functional, organism-based; details: time 20.0 day
In short: (§2)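 BSR cells on 8-well slides or 24-well plates infected with CL-Luc:Neon trypomastigotes as in the amastigote assay, then exposed to 10 or 20 x IC50 for 10 or 20 days, compound renewed every 4 days; after removal, followed up to 30 days by light and fluorescence microscopy at 37 C, 5% CO2; three wells per treatment, 30 captures per timepoint; relapse day recorded.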

[10] = system: Trypanosoma cruzi; assay: Trypanocidal activity against Trypanosoma cruzi CL-Luc-Neon amastigotes infected in BSR cells assessed as inhibition of parasite growth at 20 times IC50 incubated for 20 days measured after 30 days of compound wash out by epifluorescence microscopy analysis; assay type: functional, organism-based; details: time 20.0 day; in short: as §2
[11] = system: Trypanosoma cruzi; assay: Antitrypanosomal activity against Trypanosoma cruzi trymastigotes assessed as blockage of trypomastigote infectivity at >50 uM incubated for 6 hrs followed by compound washout further infected in BSR cells for 18 hrs measured after 120 hrs post infection by inverted fluorescence microscope analysis; assay type: functional, organism-based; details: dose microM >50, time 6.0 hrs
In short: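 Trypomastigotes held 6 h in serial drug concentrations, washed 3x PBS, then infect BSR cells at 10:1 trypomastigote:cell for 18 h; at 120 h post-infection, amastigote replication inspected by inverted epifluorescence microscopy (30 images per treatment, DAPI-stained host nuclei) to find the concentration preventing productive infection.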

[12] = Genotoxicity in human TK6 cells assessed as decrease in cell proliferation at 40 uM incubated for 3 hrs by comet assay relative to control; assay type: cell-based; design: scale not given: the % may be the effect or the level left; details: tk6, 3 h
In short: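 TK-6 cells (6 x 10^5 in 1 mL RPMI 1640 with 10% FBS) treated 3 h, washed, cultured 48 h at 37 C, 5% CO2 with agitation, counted at 24 and 48 h; relative suspension growth = TSG treated/TSG control as percentage; three independent experiments.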

[13] = system: Trypanosoma cruzi; assay: Trypanocidal activity against Trypanosoma cruzi epimastigotes assessed as inhibition of parasite growth by alamar blue staining based fluorescence analysis; assay type: functional, organism-based; in short: as §1
[14] = system: Trypanosoma cruzi; assay: Trypanocidal activity against Trypanosoma cruzi amastigotes assessed as inhibition of parasite growth by alamar blue staining based fluorescence analysis; assay type: functional, organism-based
[15] = system: Trypanosoma cruzi; assay: Trypanocidal activity against Trypanosoma cruzi trypomastigotes assessed as inhibition of parasite growth by alamar blue staining based fluorescence analysis; assay type: functional, organism-based
[16] = system: Trypanosoma cruzi; assay: Synergistic trypanocidal activity against Trypanosoma cruzi epimastigotes assessed as combination index at IC50 in presence of benznidazole by alamar blue staining based fluorescence analysis; assay type: functional
In short: (§3)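 Benznidazole IC50 redetermined by Alamar Blue or fluorescence read-outs under each stage's standard seeding conditions in the presence of the partner drug at its IC50; combination index by isobologram method (Ci <1 synergy, =1 additive, >1 antagonism); triplicate per plate, repeated at least twice.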

[17] = system: Trypanosoma cruzi; assay: Synergistic trypanocidal activity against Trypanosoma cruzi amastigotes assessed as combination index at IC50 in presence of benznidazole by alamar blue staining based fluorescence analysis; assay type: functional; in short: as §3
[18] = system: Trypanosoma cruzi; assay: Synergistic trypanocidal activity against Trypanosoma cruzi trypomastigotes assessed as combination index at IC50 in presence of benznidazole by alamar blue staining based fluorescence analysis; assay type: functional; in short: as §3
[19] = system: Trypanosoma cruzi; assay: Trypanocidal activity against Trypanosoma cruzi epimastigotes assessed as fold decrease in benznidazole IC50 by alamar blue staining based fluorescence analysis relative to control; assay type: functional; design: scale not given: the % may be the effect or the level left; in short: as §3
[20] = system: Trypanosoma cruzi; assay: Trypanocidal activity against Trypanosoma cruzi trypomastigotes assessed as fold decrease in benznidazole IC50 by alamar blue staining based fluorescence analysis relative to control; assay type: functional; in short: as §3
[21] = system: Trypanosoma cruzi; assay: Antitrypanosomal activity against Trypanosoma cruzi trymastigotes assessed as blockage of trypomastigote infectivity at >100 uM incubated for 6 hrs followed by compound washout further infected in BSR cells for 18 hrs measured after 5 days post infection by inverted fluorescence microscope analysis; details: dose microM >100, time 6.0 hrs
[22] = Genotoxicity in human TK6 cells assessed as decrease in cell proliferation at 20 uM incubated for 3 hrs by comet assay; assay type: cell-based; details: tk6, 3 h
In short: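 TK-6 human lymphoblastoid cells (6 x 10^5 in 1 mL culture medium) exposed 3 h, washed three times, then grown 48 h in fresh medium at 37 C, 5% CO2 with agitation, and counted at 24 h (to adjust density) and at 48 h. Relative suspension growth is total suspension growth (48 h count / pre-treatment count) as % of untreated control. Triplicates, three independent experiments.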

[23] = system: Trypanosoma cruzi; assay: Trypanocidal activity against Trypanosoma cruzi CL-Luc-Neon amastigotes infected in BSR cells assessed as inhibition of parasite growth at 10 times IC50 incubated for 20 days measured after 10 days of compound wash out by epifluorescence microscopy analysis; assay type: functional, organism-based; details: time 20.0 day; in short: as §2
[24] = system: Trypanosoma cruzi; assay: Trypanocidal activity against Trypanosoma cruzi CL-Luc-Neon amastigotes infected in BSR cells assessed as inhibition of parasite growth at 10 times IC50 incubated for 10 days measured after 10 days of compound wash out by epifluorescence microscopy analysis; assay type: functional, organism-based; details: time 10.0 day; in short: as §2

Structure (SMILES)	IC50 [1] [µM]	IC50 [2] [µM]	selectivity ratio [3]	IC50 [5] [µM]	IC50 [6] [µM]	selectivity ratio [7]	selectivity ratio [8]	further results
COc1ccc(C(=O)CCn2ccnc2[N+](=O)[O-])cc1	2.2	84.7	43	3.3	9.1	28	9	Activity [4]: Active; Activity [9]: Active; Activity [10]: Active; Activity [11]: Active; Activity [12]: 45%; IC50 [13]: 1.2 µM; IC50 [14]: 0.4 µM; IC50 [15]: 5.4 µM; CI [16]: 0.33; CI [17]: 0.81; CI [18]: 0.21; Activity [19]: 70%; fold change (FC) [20]: 4
O=C(CCn1cnc2ccccc21)C12CC3CC(CC(C3)C1)C2	24.8	67.6	3	–	–	–	–	–
COc1cc(OC)cc(C(=O)CCn2cnc3ccccc32)c1	11.1	70.1	6	–	–	–	–	–
O=C(CCn1ccnc1)c1ccc(Cl)c(F)c1	23.3	135	6	–	–	–	–	–
Cc1ccccc1C(=O)CCn1ccnc1	21.4	145	7	–	–	–	–	–
O=C(Cn1ccnc1[N+](=O)[O-])NCc1ccccc1 [BENZNIDAZOLE]	–	267	67	0.5	22.4	504	12	Activity [4]: Active; Activity [9]: Active; Activity [10]: Active; Activity [21]: inactive
COS(C)(=O)=O [METHANESULFONIC ACID METHYL ESTER]	–	–	–	–	–	–	–	Activity [22]: Toxic
O=C(CCn1ccnc1)c1cccc([N+](=O)[O-])c1	21.6	177	8	12.2	23	15	8	Activity [23]: inactive; Activity [24]: inactive
O=C(CCn1ccnc1)c1ccc([N+](=O)[O-])cc1	12.9	93.9	7	9.1	–	10	–	–
O=C(CCn1ccnc1)c1ccc(F)c2ccccc12	7.4	72.2	10	6.1	16.6	12	4	Activity [23]: inactive; Activity [24]: inactive
